Data from ChEMBL document CHEMBL1142998, “Structure-activity relationship study of tricyclic necroptosis inhibitors” (J Med Chem, 2007).
The source made the active and inactive calls. No cut-off for these calls is given here.

System: L929
Assay: Inhibition of TNF alpha-induced necroptosis in mouse L929 cells assessed as cell viability at 30 uM after 24 hrs
Format: functional, cell-based
In short: (§1)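 L929 cells, 100000 cells/mL, challenged with 10 ng/mL human TNF-α or 100 µM zVAD.fmk alongside compound at 30 µM or DMSO, 24 h, 37 °C, 5% CO2; final DMSO 0.5%, duplicates. Viability by luminescent ATP assay, corrected for nonspecific compound toxicity; mean % viability ± SD from two independent experiments.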

SMILES	Activity
COc1ccc([C@H]2[C@H]3CCc4ccc(OC)cc4C3=NN2C(C)=O)cc1	Active
CN1C(=O)N[C@H](Cc2c[nH]c3c(Cl)cccc23)C1=O (racemic)	Active

System: L929
Assay: Inhibition of zVAD.fmk-induced necroptosis in mouse L929 cells assessed as cell viability at 30 uM after 24 hrs
Format: functional, cell-based
In short: as §1

SMILES	Activity
COc1ccc([C@H]2[C@H]3CCc4ccc(OC)cc4C3=NN2C(C)=O)cc1	inactive
CN1C(=O)N[C@H](Cc2c[nH]c3c(Cl)cccc23)C1=O (racemic)	Active

System: Jurkat
Assay: Inhibition of TNF alpha-induced necroptosis in FADD-deficient variant human Jurkat T cells assessed as cell viability after 24 hrs
Format: functional, cell-based
In short: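 FADD-deficient human Jurkat T cells at 500000 cells/mL exposed to 10 ng/mL human TNF-α plus compound at 11 concentrations (0.029–100 µM), each in duplicate, 24 h, 37 °C, 5% CO2; final DMSO 0.5%. ATP luminescence viability expressed relative to compound alone (TNF/compound signal ratio). EC50 from variable-slope sigmoid nonlinear regression; two independent experiments unless noted.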

SMILES	EC50
COc1ccc([C@H]2[C@H]3CCc4ccc(F)cc4C3=NN2C(C)=O)cc1	0.28 µM
COc1cc2c(cc1OC)C1=NN(C(C)=O)[C@@H](c3ccc(F)cc3)[C@H]1CC2	> 100 µM
COc1ccc2c(c1)C1=NN(C(C)=O)[C@@H](c3ccc(F)cc3)[C@H]1CO2	4.8 µM
CCN1N=C2c3cc(OC)ccc3CC[C@@H]2[C@@H]1c1ccc(OC)cc1	> 100 µM
COc1ccc([C@H]2[C@H]3C[C@H](N)c4ccc(OC)cc4C3=NN2C(C)=O)cc1	1.2 µM
COc1ccc([C@H]2[C@H]3CCc4ccc(OC)cc4C3=NN2C(=O)COC(C)=O)cc1	3.1 µM
COc1ccc2c(c1)C1=NN(C(C)=O)[C@@H](c3ccc(O)cc3)[C@H]1CC2	5.9 µM
COc1ccc2c(c1)C1=NN(C(C)=O)[C@@H](c3ccc(F)cc3)[C@@H]1CC2	3.7 µM
COc1ccc([C@H]2[C@H]3CCc4ccccc4C3=NN2C(C)=O)cc1	0.84 µM
CC(=O)N1N=C2c3cc(C)ccc3OC[C@@H]2[C@@H]1c1ccc(F)cc1	11.6 µM
COc1ccc2c(c1)C1=NN(C(C)=O)[C@@H](c3ccc([N+](=O)[O-])cc3)[C@H]1CC2	1.8 µM
COc1ccc2c(c1)CC[C@H]1C2=NN(C(C)=O)[C@H]1c1ccc(F)cc1	> 100 µM
COc1ccc([C@H]2[C@H]3CCc4ccc(OC)cc4C3=NN2C(N)=S)cc1	8.8 µM
COc1ccc([C@H]2[C@@H]3CCc4ccc(F)cc4C3=NN2C(C)=O)cc1	2.7 µM
COc1ccc([C@H]2[C@H]3CCc4cccc(OC)c4C3=NN2C(C)=O)cc1	> 50 µM
CC(=O)N1N=C2c3cc(C)ccc3OC[C@H]2[C@@H]1c1ccc(F)cc1	> 100 µM
CCC(=O)N1N=C2c3cc(OC)ccc3CC[C@@H]2[C@@H]1c1ccc(OC)cc1	0.15 µM
COc1ccc([C@H]2[C@H]3CCc4ccc(OC)cc4C3=NN2C=O)cc1	0.92 µM
COc1ccc([C@H]2[C@@H]3CCc4ccc([N+](=O)[O-])cc4C3=NN2C(C)=O)cc1	> 100 µM
COc1ccc([C@H]2[C@H]3CCc4ccc([N+](=O)[O-])cc4C3=NN2C(C)=O)cc1	3.5 µM

SMILES	EC50
COc1ccc2c(c1)C1=NN(C(C)=O)[C@@H](c3ccc(OCc4ccccc4)cc3)[C@H]1CC2	> 100 µM
CNC(=S)N1N=C2c3cc(OC)ccc3CC[C@@H]2[C@@H]1c1ccc(OC)cc1	7.9 µM
COc1ccc([C@H]2[C@H]3CCc4ccc(OC)cc4C3=NN2C(=N)N)cc1	> 100 µM
COc1ccc([C@H]2[C@H]3CCc4ccc(OCc5ccccc5)cc4C3=NN2C(C)=O)cc1	5 µM
COc1ccc2c(c1)C1=NN(C(C)=O)[C@@H](c3cccc(F)c3)[C@H]1CC2	0.68 µM
COc1ccc2c(c1)CC[C@@H]1C2=NN(C(C)=O)[C@H]1c1ccc(F)cc1	> 100 µM
COc1ccc2c(c1)C1=NN(C(C)=O)[C@@H](c3ccc(F)cc3)[C@H]1CC2	0.96 µM
COc1ccc([C@H]2[C@H]3CCc4ccc(OCCN5CCOCC5)cc4C3=NN2C(C)=O)cc1	> 50 µM
CC(=O)N1N=C2c3ccccc3CC[C@@H]2[C@@H]1c1ccc(F)cc1	5.4 µM
COc1ccc2c(c1)C1=NN(C(C)=O)[C@@H](c3ccc4c(c3)OCO4)[C@H]1CC2	2.6 µM
COc1ccc2c(c1)C1=NN(C(C)=O)[C@@H](c3ccc4c(c3)OCCO4)[C@H]1CC2	2.1 µM
COc1ccc2c(c1)C1=NN(C(C)=O)[C@@H](c3ccc(SC)cc3)[C@H]1CC2	1.1 µM
CN1C(=O)N[C@H](Cc2c[nH]c3c(Cl)cccc23)C1=O (racemic)	0.21 µM
COc1ccc2c(c1)C1=NN(C(C)=O)[C@@H](c3ccccc3OC)[C@H]1CC2	> 100 µM
CC(=O)N1N=C2c3cc(O)ccc3CC[C@@H]2[C@@H]1c1ccc(O)cc1	> 100 µM
COCC(=O)N1N=C2c3cc(OC)ccc3CC[C@@H]2[C@@H]1c1ccc(OC)cc1	0.44 µM
COc1ccc([C@H]2[C@H]3C[C@H](N(C)C)c4ccc(OC)cc4C3=NN2C(C)=O)cc1	5.1 µM
COc1ccc([C@H]2[C@H]3CCc4c(OC)cccc4C3=NN2C(C)=O)cc1	> 100 µM
COc1ccc([C@H]2[C@H]3CCc4ccc(OC)cc4C3=NN2C(N)=O)cc1	4.3 µM
